Experiment [1] deals with T1, Glutamate receptor ionotropic, AMPA (Rattus norvegicus, UniProt P19490+P19491+P19492+P19493). Nature of the experiment: Agonistic activity electrophysiologically against AMPA using rat cortical wedge preparation. It counts as functional.
For experiment [2], the target named is T1, Glutamate receptor ionotropic, AMPA. Nature of the experiment: Inhibition of [3H]AMPA binding to rat brain membranes. The class given is cell membranes, Membrane.
Experiment [3] concerns the target Glutamate receptor ionotropic, kainate. Nature of the experiment: Inhibition of [3H]-Kainic acid binding to rat brain membranes. It counts as cell membranes, Membrane.
For experiment [4], the target named is Glutamate NMDA receptor. Nature of the experiment: Inhibition of [3H]CPP binding to rat brain membranes. The class given is cell membranes, Membrane.
The target of experiment [5] is Glutamate NMDA receptor. Nature of the experiment: Tested in vitro for the antagonistic activity electrophysiologically against NMDA using rat cortical wedge preparation. It counts as functional. Put shortly:
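Rat cortical wedge preparation. The cortex was superfused with Mg²⁺-free Krebs buffer and the corpus callosum with Mg²⁺- and Ca²⁺-free Krebs buffer, at 25 °C. Compounds were added to the cortical superfusate, and the potential difference between the electrodes was recorded on a chart recorder.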

Experiment [6] deals with Glutamate receptor ionotropic, NMDA (Rattus norvegicus). Briefly: Tested in vitro for the antagonistic activity electrophysiologically against NMDA using rat cortical wedge preparation.

The term EC50 denotes the concentration at which the effect is half-maximal. A low value points to a more potent agent. For orientation: IC50 means the concentration that gives 50% inhibition. A lower IC50 goes with inhibition by little substance.

As to `C/C=C/COc1noc(C(=O)O)c1CC(N)C(=O)O` (centres undefined), in experiment [1], the EC50 is 500 µM. The IC50 (in experiment [2]; in experiment [3]; on Glutamate NMDA receptor [4]) was more than 100 µM in each case.

The molecule `NC(Cc1c(O)noc1C(=O)O)C(=O)O` (centres undefined) had a 50% effective concentration (EC50) in experiment [1] of more than 1000 µM. The IC50 (in experiment [2]; in experiment [3]; at Glutamate NMDA receptor [4]) was more than 100 µM in each case.

`CC(C)Oc1noc(C(=O)O)c1CC(N)C(=O)O` (centres undefined) returned an EC50 in experiment [1] of 37 µM. In addition, the values for the IC50 (in experiment [2]; in experiment [3]; at Glutamate NMDA receptor [4]) were 5.5 µM, more than 100 µM and more than 100 µM, respectively.

`COc1noc(C(=O)O)c1CC(N)C(=O)O` (centres undefined) had a concentration for a half-maximal effect (EC50) in experiment [1] of 1.2 µM. Further, the values for the 50% inhibitory concentration (IC50) (in experiment [2]; in experiment [3]; on Glutamate NMDA receptor [4]) were 0.11 µM, more than 100 µM and more than 100 µM, respectively.

Molecule `NC(Cc1c(OCc2ccccc2)noc1C(=O)O)C(=O)O` (centres undefined) had an EC50 in experiment [1] of more than 1000 µM. The concentration for half-maximal inhibition (IC50) (in experiment [2]; in experiment [3]; on Glutamate NMDA receptor [4]) was more than 100 µM in each case.

In experiment [1], `C=CCOc1noc(C(=O)O)c1CC(N)C(=O)O` (centres undefined) registered an EC50 of 40 µM. Also, the IC50 in experiment [2] is 7.2 µM; in experiment [3], more than 100 µM; on Glutamate NMDA receptor [4], more than 100 µM.

As for `CCCCOc1noc(C(=O)O)c1CC(N)C(=O)O` (centres undefined), a half-maximal response in experiment [1] (EC50) required 406 µM. The IC50 (in experiment [2]; in experiment [3]; at Glutamate NMDA receptor [4]) was more than 100 µM throughout.

Consider `CCOc1noc(-c2nn[nH]n2)c1CC(N)C(=O)O` (centres undefined), for which the response in experiment [1] was half-maximal at 2000 µM (EC50). Further, the IC50 (in experiment [2]; in experiment [3]; on Glutamate NMDA receptor [4]) was more than 100 µM each time.

The molecule `CCn1oc(C(=O)O)c(CC(N)C(=O)O)c1=O` (centres undefined) displayed a concentration giving a half-maximal response (EC50) in experiment [1] of more than 500 µM. The IC50 (in experiment [2]; in experiment [3]; on Glutamate NMDA receptor [4]) was more than 100 µM throughout.

As to `NC(Cc1c(C(=O)O)on(Cc2ccccc2)c1=O)C(=O)O` (centres undefined), the IC50 was more than 100 µM in experiment [2], more than 100 µM in experiment [3], more than 100 µM on Glutamate NMDA receptor [4] and 704 µM against Glutamate NMDA receptor [5].

As to `CCCCCOc1noc(C(=O)O)c1CC(N)C(=O)O` (centres undefined), in experiment [1], it took 1000 µM to reach a half-maximal effect (EC50). For the same molecule, the IC50 (in experiment [2]; in experiment [3]; at Glutamate NMDA receptor [4]) was more than 100 µM in each case.

The molecule `CCOc1noc(C(=O)O)c1CC(N)C(=O)O` (centres undefined) came in with an EC50 in experiment [1] of 4.8 µM. Moreover, the IC50 was 1 µM in experiment [2], more than 100 µM in experiment [3] and more than 100 µM at Glutamate NMDA receptor [4].

In the case of `CCCOc1noc(C(=O)O)c1CC(N)C(=O)O` (centres undefined), the EC50 in experiment [1] is 79 µM. In addition, the IC50 in experiment [2] was 14 µM; in experiment [3], more than 100 µM; at Glutamate NMDA receptor [4], more than 100 µM.

With `CCOc1noc(C(=O)O)c1C/N=c1\c(O)c(O)c1=N`, the IC50 in experiment [2] was more than 100 µM; in experiment [3], more than 100 µM; on Glutamate NMDA receptor [4] it was 76 µM; in experiment [6], 603 µM.

As to `CCOc1noc(-c2nc[nH]n2)c1CC(N)C(=O)O` (centres undefined), in experiment [1], the 50% effective concentration (EC50) is more than 100 µM. For the same molecule, the IC50 (in experiment [2]; in experiment [3]; at Glutamate NMDA receptor [4]) was more than 100 µM throughout.

Molecule `Cn1oc(C(=O)O)c(CC(N)C(=O)O)c1=O` (centres undefined) displayed an EC50 in experiment [1] of more than 1000 µM. The half-inhibitory concentration (IC50) (in experiment [2]; in experiment [3]; at Glutamate NMDA receptor [4]) was more than 100 µM throughout.

The values above are taken from ChEMBL document CHEMBL1133558, “Structural determinants of AMPA agonist activity in analogues of 2-amino-3-(3-carboxy-5-methyl-4-isoxazolyl)propionic acid: synthesis and pharmacology” (J Med Chem, 2000).
